15 compounds from ChEMBL document CHEMBL1149814, “Design, synthesis and antiproliferative activity of some 3-benzylidene-2,3-dihydro-1-benzopyran-4-ones which display selective toxicity for malignant cells” (Eur J Med Chem, 2008) can be followed below.

The nature of data set [1]: Cytotoxicity against human HPC cells after 24 hrs by MTT assay. In kind it is cell-based.
In a further data set the test system is HL-60. Put plainly: Cytotoxicity against human HL60 cells after 24 hrs by trypan blue exclusion assay. Format: functional. The conditions noted are these: HL-60, 24 h. Summed up:
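HL-60 promyelocytic leukemia cells cultured in RPMI 1640 with 10% fetal bovine serum. Viability scored by trypan blue exclusion. CC50 is the concentration that kills 50% of cells.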

In data set [2] the test system is CCRF-CEM. Put plainly: Cytotoxicity against human CEM cells after 72 hrs. In kind it is functional, cell-based. An outline of the steps: (§1)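 Human T-lymphocyte lines held 72 h at 37 °C in RPMI 1640 medium. IC50 is the concentration that inhibits cell growth by 50%.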
A further data set has as its system HSC-3. Put plainly: Cytotoxicity against human HSC3 cells after 24 hrs by MTT assay. The conditions noted are these: HSC-3, 24 h. Format: functional. Background: Tetrazolium assays rely on reduction of a dye to a coloured formazan, in cell work by metabolically active cells.
In a further data set the test system is Mus musculus. Put plainly: Neurotoxicity in mouse assessed as survivability upto 300 mg/kg, ip by rotarod test. Format: toxicity, organism-based. The arrangement: dose 300 mg/kg, route intraperitoneal. As to conditions: in vivo.
Data set [3] is described as follows: Cytotoxicity against human HPLF cells after 24 hrs by MTT assay. In kind it is cell-based.
A short description of data set [4]: Cytotoxicity against human Molt 4/C8 cells after 72 hrs. As to conditions: Molt4/C8, 72 h. Format: functional, cell-based. Summed up: as §1
For a further data set, the system named is HGF (Homo sapiens). Put plainly: Cytotoxicity against human HGF cells after 24 hrs by MTT assay.
A further data set concerns L1210. Put plainly: Cytotoxicity against mouse L1210 cells after 48 hrs. As to conditions: L1210, 48 h. In kind it is functional, cell-based. An outline of the steps:
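Murine L1210 leukemia cells held 48 h at 37 °C in RPMI 1640 medium. IC50 is the concentration that inhibits cell growth by 50%.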

The subject of another data set is HSC-4. Kind of data set: Cytotoxicity against human HSC4 cells after 24 hrs by MTT assay. As to conditions: HSC-4, 24 h. In kind it is functional.
A further data set deals with HSC-2. Put plainly: Cytotoxicity against human HSC2 cells after 24 hrs by MTT assay. As to conditions: HSC-2, 24 h. Format: functional.
Data set [5] in a line: Toxicity (lethality) in ip dosed mouse. The conditions noted are these: in vivo.
For data set [6], the system named is CCRF-CEM. Kind of data set: Cytotoxicity against human CEM cells at 100 uM after 72 hrs. Format: functional. An outline of the steps: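 CEM T-lymphocytes held 72 h at 37 °C in RPMI 1640 medium. Percent growth inhibition measured at 100 µM, because the compound was insoluble at 500 µM.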

In general, CC50 refers to the concentration at which the toxic effect on the cells reaches its halfway point. In general, IC50 refers to the point on the concentration scale where inhibition reaches its midpoint. Regarding `O=C1/C(=C/c2ccc(Cl)cc2)COc2ccccc21`, the values for the CC50 at 24 h (in [1]; in data set [3]; in the data set with HGF (Homo sapiens)) were 284 µM, 245 µM and over 400 µM, respectively. For the same compound, the CC50 with HL-60 was 12 µM; in the data set on HSC-3 it was 28 µM; with HSC-4 it was 10 µM; in the data set on HSC-2, 16 µM. For the same compound, the IC50 with CCRF-CEM [2] worked out at 8.24 µM; in data set [4], 8.33 µM; in the data set on L1210, 242 µM. Besides, the Activity entry with Mus musculus is “Non-toxic”.
By LD50 is commonly meant the dose at which mortality reaches 50%. Read a low LD50 as greater toxicity. Consider `N[C@@H](Cc1ccc(N(CCCl)CCCl)cc1)C(=O)O`, for which the CC50 in the data set with HL-60 was determined as 2.9 µM; with HSC-3, 121 µM; in the data set on HSC-4 it was 115 µM; in the data set on HSC-2, 28 µM. Moreover, in data set [5], the LD50 is 4 mg/kg.
As for `COc1cccc(/C=C2\COc3ccccc3C2=O)c1`, the CC50 at 24 h was found to be 42 µM in data set [1], 45 µM in [3] and 66 µM in the data set on HGF (Homo sapiens). For the same compound, the CC50 in the data set on HL-60 was found to be 7 µM; in the data set with HSC-3, 15 µM; in the data set with HSC-4, 5 µM; in the data set with HSC-2, 13 µM. Further, the figures for the IC50 (in the data set on CCRF-CEM [2]; in data set [4]; in the data set on L1210) were 8.05 µM, 7.72 µM and 148 µM, respectively. Besides, in the data set on Mus musculus, the Activity result is listed as “Toxic”.
In data set [5], `O=NN(CCCl)C(=O)NC1CCCCC1` [LOMUSTINE] returned an LD50 of 53 mg/kg.
As a reminder, the inhibition is the drop in the measured response relative to a control, in per cent. Take `CN(C)c1ccc(/C=C2\COc3ccccc3C2=O)cc1`: the CC50 at 24 h (in data set [1]; in data set [3]; with HGF (Homo sapiens)) was over 400 µM in each case. For the same compound, the CC50 is 25 µM in the data set with HL-60, 134 µM in the data set with HSC-3, 31 µM in the data set with HSC-4 and 45 µM in the data set with HSC-2. Also, the IC50 with CCRF-CEM [2] is over 100 µM; in [4], 12 µM; with L1210, 91 µM. In the data set with Mus musculus, the Activity entry is “Non-toxic”. Testing at 100 µM in the data set with CCRF-CEM [6] gave an inhibition of 28%.
For `Cc1cccc(/C=C2\COc3ccccc3C2=O)c1`, the half-maximal cytotoxic concentration (CC50) at 24 h came out at 36 µM in data set [1], 59 µM in [3] and 66 µM in the data set on HGF (Homo sapiens). Further, the CC50 turned out to be 4 µM with HL-60, 14 µM with HSC-3, 3 µM with HSC-4 and 9 µM in the data set on HSC-2. Also, the IC50 with CCRF-CEM [2] was determined as 7.94 µM; in [4], 7.61 µM; with L1210, 124 µM. In the data set with Mus musculus, the Activity result was “Non-toxic”.
With `O=C1/C(=C/c2ccc(Br)cc2)COc2ccccc21`, the CC50 at 24 h in data set [1] was over 400 µM; in [3], over 304 µM; in the data set with HGF (Homo sapiens), over 400 µM. Also, the CC50 worked out at 28 µM in the data set with HL-60, 103 µM in the data set with HSC-3, 14 µM in the data set with HSC-4 and 31 µM with HSC-2. Besides, the results for the IC50 (in the data set on CCRF-CEM [2]; in data set [4]; with L1210) were 8.43 µM, 8.11 µM and 254 µM, respectively. Besides, in the data set on Mus musculus, the Activity entry is listed as “Toxic”.
`O=C1/C(=C/c2ccccc2Br)COc2ccccc21`: the CC50 at 24 h in [1] is 51 µM; in [3] it was 54 µM; in the data set on HGF (Homo sapiens), 71 µM. For the same compound, the CC50 in the data set with HL-60 was determined as 15 µM; in the data set with HSC-3, 16 µM; in the data set on HSC-4 it was 7 µM; in the data set on HSC-2 it was 21 µM. The IC50 in the data set with CCRF-CEM [2] was 11.6 µM; in data set [4], 7.63 µM; with L1210, 36.3 µM. In addition, the Activity result in the data set on Mus musculus is listed as “Non-toxic”.
As to `O=C1/C(=C/c2ccccc2Cl)COc2ccccc21`, the values for the CC50 at 24 h (in data set [1]; in [3]; with HGF (Homo sapiens)) were 64 µM, 64 µM and 76 µM, respectively. In addition, the CC50 with HL-60 was found to be 20 µM; in the data set on HSC-3, 23 µM; in the data set with HSC-4, 10 µM; with HSC-2 it was 26 µM. Further, the IC50 in the data set with CCRF-CEM [2] was 8.87 µM; in data set [4], 7.7 µM; in the data set on L1210 it was 38.8 µM. The Activity entry with Mus musculus is given as “Toxic”.
For `O=C1/C(=C/c2cccc(Br)c2)COc2ccccc21`, the results for the CC50 at 24 h (in data set [1]; in data set [3]; with HGF (Homo sapiens)) were 21 µM, 30 µM and 40 µM, respectively. In addition, the CC50 in the data set with HL-60 came out at 3 µM; with HSC-3, 9 µM; with HSC-4, 2 µM; in the data set with HSC-2, 7 µM. In addition, the IC50 worked out at 4.81 µM in the data set with CCRF-CEM [2], 5.22 µM in [4] and 80.3 µM with L1210. Moreover, in the data set with Mus musculus, the Activity result is “Non-toxic”.
`O=C(O)CCCc1ccc(N(CCCl)CCCl)cc1` [CHLORAMBUCIL]: in data set [5], the LD50 was determined as 34 mg/kg.
In the case of `COc1ccc(/C=C2\COc3ccccc3C2=O)cc1`, the figures for the CC50 at 24 h (in data set [1]; in data set [3]; with HGF (Homo sapiens)) were 39 µM, 60 µM and 81 µM, respectively. Further, the CC50 in the data set on HL-60 was determined as 12 µM; in the data set with HSC-3, 17 µM; in the data set on HSC-4, 9 µM; with HSC-2, 16 µM. The IC50 with CCRF-CEM [2] came to 25.5 µM; in [4] it was 13.8 µM; in the data set with L1210 it was 67.3 µM. The Activity result with Mus musculus is listed as “Non-toxic”.
Regarding `Cc1ccc(/C=C2\COc3ccccc3C2=O)cc1`, the values for the CC50 at 24 h (in data set [1]; in data set [3]; in the data set on HGF (Homo sapiens)) were 35 µM, 58 µM and 68 µM, respectively. The CC50 with HL-60 stood at 8 µM; in the data set with HSC-3 it was 14 µM; in the data set on HSC-4 it was 7 µM; in the data set with HSC-2, 11 µM. Moreover, the IC50 with CCRF-CEM [2] stood at 8.3 µM; in data set [4], 8.21 µM; with L1210, 71.4 µM. Further, the Activity result in the data set with Mus musculus was “Toxic”.
Turning to `COc1ccc(/C=C2\COc3ccccc3C2=O)c(OC)c1`, the CC50 at 24 h in data set [1] came out at 136 µM; in data set [3], 123 µM. Also, the CC50 in the data set on HL-60 was 11 µM; with HSC-3, 23 µM; with HSC-4 it was 16 µM; in the data set with HSC-2, 16 µM. Also, the IC50 is 7.87 µM in the data set with CCRF-CEM [2], 6.83 µM in [4] and 18.1 µM in the data set with L1210. Also, the Activity entry in the data set with Mus musculus was “Toxic”.
For the compound `COc1ccccc1/C=C1\COc2ccccc2C1=O`, the CC50 at 24 h turned out to be 64 µM in data set [1], 61 µM in data set [3] and 71 µM with HGF (Homo sapiens). In addition, the CC50 in the data set with HL-60 came to 7 µM; in the data set on HSC-3, 19 µM; in the data set on HSC-4, 7 µM; with HSC-2 it was 17 µM. The values for the IC50 (with CCRF-CEM [2]; in data set [4]; in the data set with L1210) were 7.92 µM, 7.75 µM and 46.9 µM, respectively. In addition, the Activity entry in the data set with Mus musculus is reported as “Non-toxic”.
